In brackets after ≈: the same amount, converted by molar mass.
Experiments:
HeLa [1] = assay: (§1) Minimum inhibitory concentration against Vesicular stomatitis virus in HeLa cell cultures; format: functional; conditions: Homo sapiens
Summary of the method: (§2)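 Confluent HeLa, Vero or primary rabbit kidney cell cultures in microtiter trays are inoculated with 100 CCID50 of virus. After 1 h adsorption, residual virus is removed and cells are incubated with varying compound concentrations. Cytopathogenicity is recorded once it is complete in untreated virus-infected controls. MIC is the concentration inhibiting virus-induced cytopathogenicity.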

HeLa [2] = assay: (§3) Minimum inhibitory concentration against polio virus 1 in HeLa cell cultures; format: functional; conditions: Homo sapiens; summary of the method: as §2
HeLa [3] = assay: (§4) Minimum cytotoxic concentration in HeLa cell cultures; format: functional; conditions: Homo sapiens
Oryctolagus cuniculus = species: Oryctolagus cuniculus; assay: (§5) Minimum cytotoxic concentration in primary rabbit kidney cell cultures; format: functional
Vero [4] = assay: (§6) Minimum cytotoxic concentration in Vero cell cultures; format: functional; conditions: Chlorocebus sabaeus
Coxsackievirus B4 [5] = assay: (§7) Minimum inhibitory concentration against Coxsackie virus B4 in Vero cell cultures; format: functional; conditions: Enterovirus B; summary of the method: as §2
Semliki Forest virus = assay: Minimum inhibitory concentration against forest virus in Vero cell cultures; format: functional; summary of the method: as §2
Sindbis virus = assay: Minimum inhibitory concentration against Sindbis virus in Vero cell cultures; format: functional; summary of the method: as §2
[6] = system: Mammalian orthoreovirus 1; assay: (§8) Minimum inhibitory concentration against reovirus in Vero cell cultures; format: functional; summary of the method: as §2
Vero [7] = assay: (§9) Minimum inhibitory concentration against parainfluenza 3 virus in Vero cell cultures; format: functional, Human respirovirus 3; conditions: Chlorocebus sabaeus; summary of the method: as §2
Vaccinia virus = assay: Minimum inhibitory concentration against Vaccinia virus in primary rabbit kidney cell cultures; format: functional; conditions: Orthopoxvirus vaccinia; summary of the method: as §2
[8] = system: Vesicular stomatitis virus; assay: Minimum inhibitory concentration against Vesicular stomatitis virus in primary rabbit kidney cell cultures; format: functional; summary of the method: as §2
HeLa [9] = assay: (§10) Minimum inhibitory concentration against Coxsackie virus B4 in HeLa cell cultures; format: functional; conditions: Homo sapiens; summary of the method: as §2
[10] = system: Moloney murine sarcoma virus; assay: In vitro effective dose against Moloney murine sarcoma virus induced transformation of C3H embryo fibroblast cells.; format: functional; conditions: read-out: ED50 (the source's name)
Summary of the method: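 C3H mouse embryo cells are seeded at 20 000 cells/mL per well and grown 24 h. They are infected with 80 foci-forming units of Moloney MSV for 90 min, then given fresh medium with varying compound concentrations. Transformation is examined microscopically after 6-7 days. ED50 is the dose giving a 50% reduction in transformation.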

[11] = In vitro minimum cytotoxic concentration in C3H embryo fibroblast cells.; format: functional; conditions: Mus musculus
Summary of the method: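 Minimal cytotoxic concentration in C3H mouse embryo cells, run in the same 48-well setup as the MSV transformation assay: the concentration producing microscopically visible alteration of cell morphology.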

[12] = as §4; format: cell-based; conditions: human, HeLa cells
Homo sapiens = species: Homo sapiens; assay: Cytotoxic dose against uninfected human MT-4 cell; format: functional; conditions: MT4, read-out: CD50 (the source's name)
Summary of the method: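 Cytotoxicity counterpart of the HIV assay: uninfected human MT-4 lymphocytes exposed to the compounds. CD50 is the dose that reduces viability of these uninfected cells by 50%.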

[13] = system: Human immunodeficiency virus 1; assay: Effective dose against HIV-1 induced cytopathogenicity in human MT-4 cell.; format: functional; conditions: Human immunodeficiency virus 1, MT4; read-out: ED50 (the source's name)
Summary of the method: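 HIV (HTLV-III_B) is taken from the culture supernatant of a persistently infected HUT-78 line. Human MT-4 lymphocytes are infected and the assay scores inhibition of virus-induced cytopathogenicity. ED50 is the dose giving 50% protection of MT-4 cells against the viral cytopathic effect.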

[14] = as §5; format: cell-based, Oryctolagus cuniculus; conditions: primary rabbit kidney cells
[15] = inimum cytotoxic concentration in Vero cell cultures; format: cell-based; conditions: chlorocebus sabaeus, Vero cells
Human respirovirus 3 = assay: as §9; format: functional; summary of the method: as §2
[16] = system: Vesicular stomatitis virus; assay: as §1; format: functional; summary of the method: as §2
Enterovirus C = assay: as §3; format: functional; summary of the method: as §2
Coxsackievirus = assay: as §7; format: functional; summary of the method: as §2
Reovirus sp. = assay: as §8; format: functional; summary of the method: as §2
Coxsackievirus B4 [17] = assay: as §10; format: functional; conditions: Enterovirus B; summary of the method: as §2
[18] = as §6; format: cell-based; conditions: chlorocebus sabaeus, Vero cells

Nc1ncnc2c1ncn2C[C@H](O)CO [(S)-DHPA]
MIC (HeLa [1]): > 400 µg/mL | MIC (HeLa [2]): > 400 µg/mL | MCC (HeLa [3]): > 400 µg/mL | MCC (Oryctolagus cuniculus): ≥ 400 µg/mL | MCC (Vero [4]): 400 µg/mL | MIC (Coxsackievirus B4 [5]): 100 µg/mL (≈ 478 µM) | MIC (Semliki Forest virus): > 400 µg/mL | MIC (Sindbis virus): > 400 µg/mL | MIC [6]: 7 µg/mL (≈ 33.5 µM) | MIC (Vero [7]): 150 µg/mL (≈ 717 µM) | MIC (Vaccinia virus): 20 µg/mL (≈ 95.6 µM) | MIC [8]: 20 µg/mL (≈ 95.6 µM) | MIC (HeLa [9]): 2 µg/mL (≈ 9.56 µM)

CC(C)(C)[Si](C)(C)OC[C@H]1O[C@@H](n2cnc3c(N)ncnc32)[C@H](O[Si](C)(C)C(C)(C)C)[C@H]1C#N
EC50 [10]: 16 µg/mL (≈ 31.7 µM) | MCC [11]: 80 µg/mL | MCC [12]: > 100 µg/mL | MIC (HeLa [1]): > 40 µg/mL | MIC (HeLa [2]): > 40 µg/mL | CC50 (Homo sapiens): 25 µM | EC50 [13]: > 16 µM | MCC [14]: > 100 µg/mL | MCC [15]: > 40 µg/mL | MIC (Coxsackievirus B4 [5]): 20 µg/mL (≈ 39.6 µM) | MIC (Semliki Forest virus): > 40 µg/mL | MIC (Sindbis virus): 20 µg/mL (≈ 39.6 µM) | MIC (Human respirovirus 3): > 10 µg/mL | MIC [6]: > 10 µg/mL | MIC (Vaccinia virus): > 40 µg/mL | MIC [8]: > 40 µg/mL | MIC (HeLa [9]): > 40 µg/mL

N#C[C@H]1[C@@H](O)[C@H](n2cnc3c(N)ncnc32)O[C@@H]1CO
EC50 [10]: 8.5 µg/mL (≈ 30.8 µM) | MCC [11]: > 40 µg/mL | MCC [12]: > 200 µg/mL | MIC [16]: > 100 µg/mL | MIC (Enterovirus C): > 100 µg/mL | CC50 (Homo sapiens): 3.8 µM | EC50 [13]: > 1.6 µM | MCC [14]: > 400 µg/mL | MIC (Coxsackievirus): > 100 µg/mL | MIC (Semliki Forest virus): 20 µg/mL (≈ 72.4 µM) | MIC (Sindbis virus): 10 µg/mL (≈ 36.2 µM) | MIC (Human respirovirus 3): > 100 µg/mL | MIC (Reovirus sp.): > 40 µg/mL | MIC [8]: > 400 µg/mL | MIC (Coxsackievirus B4 [17]): 200 µg/mL (≈ 724 µM) | MCC [18]: 100 µg/mL
